Screening results: PubChem BioAssay, Broad Institute
HIF act = HIF pathway transcriptional activation; U2OS HRE-luciferase reporter, luminescence; normalized: DMSO 0%, desferrioxamine 100%; AID 1910; activation, % at 7.5 µM (by protocol); hit rate 0.32% among 300,000;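 active = mean activation of at least 10% of the iron chelator positive control signal, with at least half of replicates also reaching 10%; inconclusive = mean and replicate majority disagree about reaching 10%; inactive = mean and most replicates under 10%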
SKKanGAS inh = inhibitors of SKKanGAS S. pyogenes growth in kanamycin (SK-promoter or general growth effect) | hit rate 1.3% among 300,000 | inhibition, % at 7.5 µM | BacTiter-Glo, 6 h | AID 1662;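 active = mean replicate score, as percent of positive control median, at least 50; inconclusive = mean below 50 but one replicate at or above 50; inactive = mean and every replicate below 50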;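 also: strain carries kanamycin resistance gene driven by streptokinase promoter and grows in 40 µg/ml kanamycin; loss of luminescence reflects streptokinase promoter inhibition or plain growth inhibition; 0% = median of DMSO wells and 100% = positive control at its reference dose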
CSC inhib = cancer stem cell inhibition. cancer stem cell-like cells viability, luminescence. inhibition, % at 7.5 µM. hit rate 1.1% among 300,000. AID 2717; in the data active = inhibition above about 75%; inconclusive = no clear call, values can overlap the other calls; tested in HMLE shEcad cells
PfHsp90 set2 = reduces growth (ATP signal) of yeast expressing P. falciparum Hsp90; S. cerevisiae expressing PfHsp90, BacTiter-Glo ATP, 48 h; yeast lacking PDR1 and PDR3 efflux regulators; inhibition, % at 9.4 µM; hit rate 0.32% among 310,000; AID 504621;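 active = every replicate shows inhibition above about 80%, whatever the replicate mean, limit read from the data; inconclusive = mean inhibition reaches the set limit but some replicate falls short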;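 also: 0% = DMSO neutral controls and 100% = 20 µM radicicol positive controls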
T cruzi repl = blocks replication of Trypanosoma cruzi. hit rate 1.4% among 300,000. AID 1885. inhibition, % (concentration not given with the values). T. cruzi beta-gal in NIH3T3, luminescence, 90 h;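 active = mean inhibition across valid replicates above about 55%, limit read from the data; inconclusive = mean below that limit but half or more replicates reach it; inactive = mean below it, under half of replicates reach it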;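 also: signal also drops with host cell toxicity which is not excluded here; 0% = plate median of DMSO wells and 100% = zero luminescence signal; higher percent means less beta-gal luminescence so fewer parasites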
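Assay system: NIH/3T3 fibroblasts plus reporter T. cruzi. Amount: NIH/3T3 cells, 5,000 per well. Buffer or medium: DMEM, 2% fetal bovine serum. Doses: compound pinned at 50 nL/well, DMSO. Schedule: ≥90 h infection period, 3 h prior cell attachment. Signal: luminescent β-galactosidase signal after 60 min lysis. Read-out: parasite load inhibition, %.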
Beta apoptosis = beta cell apoptosis inhibition; AID 435005; protection from apoptosis, % (concentration not given with the values); INS-1E cytokine-induced death, ATP luminescence, 48 h; percent of positive-control rescue, neutral wells zero; hit rate 0.8% among 300,000;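 active = Every replicate reaches about 75%, or at least half do and their mean reaches it too, limit read from the data; inconclusive = At least half of replicates reach the limit but their mean does not; inactive = Under half of replicates reach the limit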;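 also: 0% = cytokine-treated negative control wells and 100% = positive control rescue; higher means more ATP so stronger rescue from cytokine killing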
* marks the source's active call; other numbers are inactive results; ? = inconclusive; nt = no result given. The list is not random: actives were taken first. Their share in the collection is about 3.6%.

SMILES	HIF act	SKKanGAS inh	CSC inhib	PfHsp90 set2	T cruzi repl	Beta apoptosis
O=C(Nc1ccc(F)cc1)c1cccnc1	1	-1	8	-12	-18	76*
CC12CCC(C(S(=O)(=O)Nc3ccccc3)C1=O)C2(C)C (centres undefined)	nt	nt	nt	-12	nt	nt
COc1cc2c(c(OC)c1OC)C(=O)C(=Cc1ccccc1)O2	nt	nt	nt	-1	nt	nt
CNC(=O)CC1C(=O)N(C)C(=S)N1NC(=O)c1ccc(Cl)cc1 (centres undefined)	0	5	5	nt	1	-6
COc1ccc(S(=O)(=O)NCC(c2cccnc2)N2CCN(c3ccc(F)cc3)CC2)cc1C (centres undefined)	0	-3	nt	-10	44	nt
COc1ccc(N(CC(=O)NCCC2=CCCCC2)S(=O)(=O)c2ccc(C)cc2)cc1OC	-1	9	-2	-6	46	8
O=[N+]([O-])c1cc(-c2cnc3ccccc3n2)ccc1Oc1ccc(Cl)cc1	2	0	77*	-6	0	5
O=C(CN1CCC(c2nc3ccccc3s2)CC1)NCc1ccccc1	1	-1	-3	23	64*	2
Cc1ccc(NC(=O)CC2=NC(=O)C(CC(=O)Nc3ccccc3C)S2)cc1 (centres undefined)	0	-9	-5	-18	14	-1
Cc1cc(Cl)c(S(=O)(=O)N2CCN(c3ccc(F)cc3)CC2)cc1OCC(=O)NC1CCCCC1	0	17	3	12	?	103*
Cn1nc(-c2ccc(N3CCCCC3)c(NC(=O)c3ccco3)c2)c2ccccc2c1=O	-1	31	25	nt	66*	17
Cn1c(NCc2ccccc2Cl)nc2ccccc21	3	5	-4	-35	-27	2
CCOc1ccc(/C(O)=C2/C(=O)C(=O)N(c3ccccn3)C2c2ccc(Cl)cc2)c(C)c1 (centres undefined)	0	64*	-2	4	0	1
Cc1cccc(OCC(=O)NCC(=O)N/N=C/c2cc(Br)cc(Br)c2O)c1	1	61*	28	-1	23	55
COc1ccc(S(=O)(=O)Nc2ccc3c(c2)C(=O)N([C@H](C)CO)C[C@H](C)[C@@H](CN(C)S(C)(=O)=O)O3)cc1	nt	nt	nt	-7	nt	-2
CCC(=O)c1ccc(OCC(=O)Nc2cc(S(=O)(=O)N3CCCCC3)ccc2N2CCN(CC)CC2)cc1	-18	-3	-8	-11	45	9
Nc1nnnn1/N=C/C(Br)=C/c1ccccc1	-4	0	122*	-5	-16	42
Cc1ccc2nc3c(cc(C(=O)NCCN4CCOCC4)c(=N)n3CCCN3CCOCC3)c(=O)n2c1	0	-1	-5	41	-17	6
CCOC(=O)N1CCC(=NNC(=O)c2cc3ccccc3cc2O)CC1	0	5	8	10	-12	1
CC(C)(CN1CCN(Cc2ccccc2)CC1)NS(=O)(=O)c1ccc(Cl)cc1	0	-8	69	-15	38	4
O=[N+]([O-])c1ccc2c(c1)C(=NO)c1cc(Cl)c(Cl)cc1-2	nt	nt	nt	-34	nt	nt
CN(C)S(=O)(=O)n1cc(/C=C(\NC(=O)c2ccccc2)C(=O)N2CCCC2)c2ccccc21	0	-2	-20	9	-4	7
CC(C)CN(CCNC(=O)c1cn(C)c2ccc(S(=O)(=O)N3CCCC3)cc2c1=O)CC(C)C	184*	6	-8	-2	0	-4
CC(=O)NC(=S)NNC(=O)C(c1ccccc1)c1ccccc1	-1	80*	1	-8	17	11
CN1CCN(C2Cc3cc(Cl)ccc3Sc3cc(F)ccc32)CC1 (centres undefined)	-1	7	101*	-16	46	nt
SMILES	HIF act	SKKanGAS inh	CSC inhib	PfHsp90 set2	T cruzi repl	Beta apoptosis
CN(C1=C(NC(=O)c2ccccc2)C(=O)c2ccccc2C1=O)C1CCS(=O)(=O)C1 (centres undefined)	1	35	14	-17	37	97*
c1ccc(-c2n[nH]c3c2CCC3)cc1	0	31	-9	7	7	-1
O=C(CN1C(=O)COc2ccc(Cl)cc21)Nc1ccc2c(c1)OCCO2	82*	-3	-7	-14	-8	-4
COc1ccc(N2CCN(c3ccc(N4C(=O)CC(C)C4=O)cc3[N+](=O)[O-])CC2)cc1 (centres undefined)	66*	-5	0	13	10	-5
CC(=O)Nc1sc(NC(=O)c2ccc(Cl)cc2)nc1-c1cccs1	-1	8	-6	-19	7	-6
Cc1ccc(Cn2cnc3c(cnn3C(C)(C)C)c2=O)cc1	-1	-8	-2	-26	14	0
CC(C)C1Cc2c(sc3[nH]c(=S)n(Cc4ccccc4)c(=O)c23)CO1 (centres undefined)	-8	82*	139*	-32	2	16
CCOC(=O)c1c(CSc2ccc(C)cc2)n(C)c2cc(Br)c(O)c(CN(C)C)c12	1	16	97*	-13	42	3
CCn1c(SCc2ccc(F)cc2)nc2ccccc2c1=O	-1	51*	27	1	9	5
Cn1c(=O)c2c(nc(SCc3ccccc3)n2Cc2ccc(Cl)cc2)n(C)c1=O	0	80*	-15	-36	10	21
Cc1nc(SCC(=O)NCC2CCCO2)[nH]c(=O)c1C (centres undefined)	0	-9	-16	3	0	nt
Cc1cc(NC(=O)C(C)SCC(=O)N(C)Cc2c(F)cccc2Cl)no1 (centres undefined)	nt	nt	-18	14	nt	-3
COc1cc(-c2csc(NC3CCCCC3)n2)cc(OC)c1OC	0	0	-5	-19	43	nt
CC1=Nc2ccccc2/C1=C/c1sc(=O)n(CC(=O)N2CCCC2)c1O	0	-11	-3	nt	9	2
CC(C)N(Cc1nccn1C)C(=O)c1ccc2oc(Cc3ccccc3)nc2c1	1	1	nt	32	-6	nt
O=C1c2cccc(OCC(=O)N3CCCc4ccccc43)c2CCN1Cc1ccccc1	0	18	88*	-2	16	8
O/N=C/c1cc(Br)ccc1OCc1ccccc1F	-2	26	44	-43	5	-2
Cc1noc(C)c1S(=O)(=O)N(C)CC(=O)NCc1ccccc1	0	1	-12	7	-18	0
Cc1cccc2cc(C(c3nnnn3C(C)(C)C)N(Cc3ccco3)CC3CCCO3)c(=O)[nH]c12 (centres undefined)	-1	7	-8	nt	3	-6
CCCNC(=O)Nc1ccc(NC(C)=O)cc1	0	-4	-7	2	-16	-6
COc1cc(/C=N/NC(=O)c2cc(C34CC5CC(CC(C5)C3)C4)[nH]n2)ccc1O	1	7	101*	nt	2	-6
O=S(=O)(c1ccc(F)c(Cl)c1)N1CCN(C/C=C/c2ccccc2)CC1	nt	nt	nt	nt	nt	-6
Oc1ccc(-c2cc(-c3ccc(O)cc3)nc(-c3ccccc3)n2)cc1	1	103*	105*	11	55*	-1
Cc1ccc2[nH]c(C(=O)N/N=C/c3ccccc3O)c(C)c2c1	169*	101*	38	-17	70*	86*
COc1ccc(-n2cc(-c3ccc(C)cc3)[n+]3c2SCC3)cc1	0	-14	25	-2	59*	113*
